Data from ChEMBL document CHEMBL1134686, “Design, synthesis, SAR, and biological evaluation of highly potent benzimidazole-spaced phosphono-alpha-amino acid competitive NMDA antagonists of the AP-6 type” (J Med Chem, 2001).

What was measured:
Mus musculus = experiment: Functional NMDA antagonist activity was confirmed in vivo in mice (intraperitoneally) using an NMDA-induced lethality assay
Glutamate NMDA receptor [1] = experiment: Displacement of [3H]CPP from rat synaptic membrane glutamate NMDA receptor
Glutamate NMDA receptor [2] = experiment: Affinity for the NMDA receptor site was assessed by its ability to displace [3H]TCP from its binding site in rat brain; assay type: tissue-based
How it was run: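 Rat whole-brain crude synaptic membranes, resuspended in ice-cold 5.0 mM Tris HCl pH 7.4. Triplicate incubation 1 h at 25 °C with 2.5 nM [³H]TCP, 3 µM L-glutamate and 1 µM glycine. Nonspecific binding defined with 100 µM MK-801. Filtration on PEI-presoaked glass fiber filters, then scintillation counting. IC50 with 95% confidence limits from 5-10 concentrations.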

Rattus norvegicus [3] = species: Rattus norvegicus; experiment: Effect on the decrease in volume of infarcted brain tissue in rat; assay type: functional
How it was run: (§1)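 Male Fisher-344 rats under isoflurane, with permanent occlusion of the distal MCA plus the ipsilateral common carotid; body temperature held at 37 °C. Single iv tail-vein bolus of 3 mg/kg in 0.9% NaCl, given 5 min post-occlusion. At 24 h, cresyl violet-stained forebrain sections were taken at 400 µm intervals. Infarct volume by image analysis, mean ± SE, n=27-28 per group.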

Rattus norvegicus [4] = species: Rattus norvegicus; experiment: Effect on the volume of infarcted brain tissue in rat; assay type: functional; how it was run: as §1
[5] = target: T1, Glutamate NMDA receptor (Rattus norvegicus) (UniProt P35439+Q00959+Q00960+Q00961+Q62645+Q8VHN2+Q9R1M7); experiment: Affinity for the NMDA receptor site was assessed by its ability to displace [3H]TCP from its binding site in rat brain at a concentration of 100 uM; assay type: tissue-based
[6] = target: T1, Glutamate NMDA receptor (Rattus norvegicus); experiment: Affinity for the NMDA receptor site was assessed by the ability to displace [3H]CPP from its binding site in rat synaptic membranes at a concentration of 100 uM; assay type: cell membranes
How it was run: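 Rat whole-brain crude synaptic membranes (Triton X-100 treated, frozen), in 50 mM Tris HCl pH 7.6, 0.2-0.5 mg protein. Triplicate incubation 15 min at 23 °C with 8 nM [³H]CPP. Nonspecific binding defined with 1.0 mM NMDA. Bound ligand separated by centrifugation at 48000g, then scintillation counting. Percent inhibition reported at 100 µM.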

[7] = Mus musculus, ip, read-out: ED50

Row | SMILES | IC50 (Glutamate NMDA receptor [1]) [nM] | ED50 (Mus musculus; [7]) [mg/kg] | inhibition [5] [%] | inhibition [6] [%] | further results
1 | NC(Cc1nc2ccccc2n1CP(=O)(O)O)C(=O)O (stereo in doubt; 8) [listing 1 of 2 here] | – | – | – | – | ED50 (Mus musculus): 7.91 mg/kg
2 | NC(Cc1nc2cc(Br)ccc2n1CP(=O)(O)O)C(=O)OCc1ccccc1 (stereo not given) | 56 | 0.47 | – | – | IC50 (Glutamate NMDA receptor [2]): 15500 nM
3 | N[C@H](Cc1nc2cc(Cl)ccc2n1CP(=O)(O)O)C(=O)O | 7.1 | 0.13 | – | – | IC50 (Glutamate NMDA receptor [2]): 720 nM; Decrease (Rattus norvegicus [3]): 45%; Volume (Rattus norvegicus [4]): 51.3 mm**3
4 | NC(Cc1nc2cc(C(F)(F)F)ccc2n1CP(=O)(O)O)C(=O)O (stereo not given) | 750 | – | 40 | – | –
5 | NC(Cc1nc2ccc(Cl)cc2n1CP(=O)(O)O)C(=O)O (single isomer, unassigned; (-)) | 22 | 2.56 | – | – | IC50 (Glutamate NMDA receptor [2]): 13600 nM
6 | NC(Cc1nc2cc(Cl)c(Cl)cc2n1CP(=O)(O)O)C(=O)O (single isomer, unassigned; (+)) | 1000 | – | – | – | –
7 | NC(Cc1nc2ccccc2n1CP(=O)(O)O)C(=O)O (stereo in doubt; 8) [listing 2 of 2 here] | – | – | 29.1 | 30 | –
8 | NC(CCc1nc2ccccc2n1CP(=O)(O)O)C(=O)O (stereo in doubt; 10) | 5200 | – | – | – | –
9 | Cc1cc2nc(CC(N)C(=O)O)n(CP(=O)(O)O)c2cc1C (single isomer, unassigned; (-)) | – | – | 88.5 | 99.7 | –
10 | CCOC(=O)C(N)Cc1nc2ccccc2n1CP(=O)(O)O (single isomer, unassigned; (-)) | – | – | 0 | 61 | –
11 | NC(Cc1nc2cccc(Cl)c2n1CP(=O)(O)O)C(=O)O (single isomer, unassigned; (-)) | – | – | 28.1 | 73 | –
12 | NC(CCc1nc2ccccc2n1CP(=O)(O)O)C(=O)O (single isomer, unassigned; (-)) | 6800 | – | – | – | –
13 | NC(Cc1nc2ccccc2n1CC(=O)O)C(=O)O (single isomer, unassigned; (-)) | – | – | 9.5 | 30 | –
14 | NC(Cc1nc2cc(Cl)c(Cl)cc2n1CP(=O)(O)O)C(=O)O (single isomer, unassigned; (-)) | 18 | 2.58 | – | – | –
15 | NC(Cc1nc2ccccc2n1CCP(=O)(O)O)C(=O)O (single isomer, unassigned; (-)) | – | – | 9.5 | 39 | –
16 | NC(Cc1nc2cc(Cl)ccc2n1CP(=O)(O)O)C(=O)OCc1ccccc1 (stereo not given) | 150 | – | – | – | IC50 (Glutamate NMDA receptor [2]): 46500 nM
17 | O=C(O)[C@@H]1C[C@H](CP(=O)(O)O)CCN1 [SELFOTEL] | – | 0.6 | – | – | –
18 | NC(CCCCCP(=O)(O)O)C(=O)O (stereo not given) [AP-7] | – | 37.6 | – | – | –
19 | NC(Cc1nc2c(Cl)cccc2n1CP(=O)(O)O)C(=O)O (single isomer, unassigned; (-)) | – | – | – | 81 | –
20 | NC(Cc1nc2ccccc2n1CP(=O)(O)O)C(=O)O (single isomer, unassigned; (-)) | 77 | – | – | – | IC50 (Glutamate NMDA receptor [2]): 11100 nM; ED50 (Mus musculus): 2.04 mg/kg
21 | O=C(O)C1CN(CCCP(=O)(O)O)CCN1 (stereo not given) | – | 1 | – | – | –
